From ChEMBL document CHEMBL1687803, “Elevated linezolid resistance in clinical cfr-positive Staphylococcus aureus isolates is associated with co-occurring mutations in ribosomal protein L3” (2010)
In brackets after ≈: the same amount, converted by molar mass.

Experiments:
Type in all cases: functional
Staphylococcus aureus [1] = test: Antibacterial activity against clinical-derived Staphylococcus aureus isolate harboring ribosomal protein L3 deltaSer145/His146Tyr mutant by broth microdilution method
In short: (§1)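 MICs were measured by broth microdilution following CLSI guidelines against clinical cfr-positive S. aureus isolates. Oxazolidinones and comparator antibiotics were tested. Extra ribosomal mutations were identified by sequencing 23S rRNA domain V of all alleles and the rplC and rplD genes.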

Staphylococcus aureus [2] = test: Antibacterial activity against laboratory-derived Staphylococcus aureus isolate 29213-2 harboring ribosomal protein L3 Gly155Arg/Met169Leu mutant and cfr-containing p42262 by broth microdilution method
In short: (§2)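 The S. aureus ATCC 29213 parent and its isogenic L3 mutants carried the cfr plasmid p42262, introduced by electroporation. The plasmid came from clinical strain 42262. MICs were then measured by CLSI broth microdilution against oxazolidinones and comparator antibiotics.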

Staphylococcus aureus [3] = test: Antibacterial activity against laboratory-derived Staphylococcus aureus isolate 29213-3 harboring ribosomal protein L3 deltaPhe127-His146 mutant and cfr-containing p42262 by broth microdilution method; in short: as §2
Staphylococcus aureus [4] = test: Antibacterial activity against laboratory-derived Staphylococcus aureus isolate 29213-1 harboring ribosomal protein L3 Gly155Arg mutant and cfr-containing p42262 by broth microdilution method; in short: as §2
Staphylococcus aureus [5] = test: Antibacterial activity against laboratory-derived Staphylococcus aureus isolate 29213-2 harboring ribosomal protein L3 Gly155Arg/Met169Leu mutant by broth microdilution method
In short: (§3)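 MICs were measured by CLSI broth microdilution against the S. aureus ATCC 29213 parent or its isogenic L3 mutants. The mutants had been selected earlier in vitro with oxazolidinones. Oxazolidinones and comparator antibiotics were tested. L3 mutations use staphylococcal numbering.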

Staphylococcus aureus [6] = test: Antibacterial activity against clinical-derived Staphylococcus aureus isolate 42262 by broth microdilution method; in short: as §1
Staphylococcus aureus [7] = test: Antibacterial activity against laboratory-derived Staphylococcus aureus isolate 29213-1 harboring ribosomal protein L3 Gly155Arg mutant by broth microdilution method; in short: as §3
Staphylococcus aureus [8] = test: Antibacterial activity against laboratory-derived Staphylococcus aureus ATCC 29213 harboring cfr-containing p42262 by broth microdilution method; in short: as §2
Staphylococcus aureus [9] = test: Antibacterial activity against laboratory-derived Staphylococcus aureus ATCC 29213 by broth microdilution method; in short: as §3
Staphylococcus aureus [10] = test: Antibacterial activity against clinical-derived Staphylococcus aureus isolate 51312 harboring ribosomal protein L3 deltaMet169-Gly174 mutant by broth microdilution method; in short: as §1
Staphylococcus aureus [11] = test: Antibacterial activity against laboratory-derived Staphylococcus aureus isolate 29213-3 harboring ribosomal protein L3 deltaPhe127-His146 mutant by broth microdilution method; in short: as §3
Staphylococcus aureus [12] = test: Antibacterial activity against cfr positive Staphylococcus aureus clinical isolate by broth microdilution method
In short: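 MICs against clinical cfr-positive S. aureus isolates (groups 1–3 plus an environmental strain), by CLSI broth microdilution. Non-isogenic ATCC 29213 served as a linezolid-susceptible control strain. Isolates were also characterised by sequencing 23S rRNA domain V (all alleles), rplC (L3) and rplD (L4).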

Staphylococcus aureus [13] = test: Antibacterial activity against laboratory-generated cfr-transformed Staphylococcus aureus by broth microdilution method
In short: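 Isogenic panel in the S. aureus ATCC 29213 background: wild-type parent and three laboratory-selected L3 mutants, each electroporated with cfr plasmid p42262 from clinical strain 42262. MICs were read by CLSI broth microdilution.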

SMILES	MIC (Staphylococcus aureus [1])	MIC (Staphylococcus aureus [2])	MIC (Staphylococcus aureus [3])	MIC (Staphylococcus aureus [4])	MIC (Staphylococcus aureus [5])	MIC (Staphylococcus aureus [6])	MIC (Staphylococcus aureus [7])	MIC (Staphylococcus aureus [8])	MIC (Staphylococcus aureus [9])	MIC (Staphylococcus aureus [10])	MIC (Staphylococcus aureus [11])	MIC (Staphylococcus aureus [12])	MIC (Staphylococcus aureus [13])
CC(=O)NC[C@H]1CN(c2ccc(-c3ccc(CNCc4cnn[nH]4)cc3)c(F)c2)C(=O)O1 [RADEZOLID]	4 µg/mL (≈ 9.12 µM)	8 µg/mL (≈ 18.2 µM)	8 µg/mL (≈ 18.2 µM)	4 µg/mL (≈ 9.12 µM)	2 µg/mL (≈ 4.56 µM)	4 µg/mL (≈ 9.12 µM)	1 µg/mL (≈ 2.28 µM)	2 µg/mL (≈ 4.56 µM)	1 µg/mL (≈ 2.28 µM)	8 µg/mL (≈ 18.2 µM)	2 µg/mL (≈ 4.56 µM)	–	–
O=C(N[C@H](CO)[C@H](O)c1ccc([N+](=O)[O-])cc1)C(Cl)Cl [CHLORAMPHENICOL]	> 64 µg/mL	> 64 µg/mL	> 64 µg/mL	> 64 µg/mL	8 µg/mL (≈ 24.8 µM)	> 64 µg/mL	8 µg/mL (≈ 24.8 µM)	> 64 µg/mL	8 µg/mL (≈ 24.8 µM)	> 64 µg/mL	8 µg/mL (≈ 24.8 µM)	–	–
Cn1nnc(-c2ccc(-c3ccc(N4C[C@H](CO)OC4=O)cc3F)cn2)n1 [TEDIZOLID]	1 µg/mL (≈ 2.7 µM)	2 µg/mL (≈ 5.4 µM)	2 µg/mL (≈ 5.4 µM)	1 µg/mL (≈ 2.7 µM)	2 µg/mL (≈ 5.4 µM)	0.5 µg/mL (≈ 1.35 µM)	1 µg/mL (≈ 2.7 µM)	0.5 µg/mL (≈ 1.35 µM)	0.5 µg/mL (≈ 1.35 µM)	2 µg/mL (≈ 5.4 µM)	2 µg/mL (≈ 5.4 µM)	–	–
C=C[C@]1(C)C[C@@H](OC(=O)CSCCN(CC)CC)[C@]2(C)[C@H](C)CC[C@]3(CCC(=O)[C@H]32)[C@@H](C)[C@@H]1O [TIAMULIN]	> 64 µg/mL	> 64 µg/mL	> 64 µg/mL	> 64 µg/mL	4 µg/mL (≈ 8.1 µM)	> 64 µg/mL	8 µg/mL (≈ 16.2 µM)	> 64 µg/mL	0.5 µg/mL (≈ 1.01 µM)	> 64 µg/mL	4 µg/mL (≈ 8.1 µM)	–	–
CC(=O)NC[C@H]1CN(c2ccc(N3CCOCC3)c(F)c2)C(=O)O1 [LINEZOLID]	32 µg/mL (≈ 94.9 µM)	64 µg/mL (≈ 190 µM)	64 µg/mL (≈ 190 µM)	32 µg/mL (≈ 94.9 µM)	8 µg/mL (≈ 23.7 µM)	16 µg/mL (≈ 47.4 µM)	–	16 µg/mL (≈ 47.4 µM)	–	64 µg/mL (≈ 190 µM)	8 µg/mL (≈ 23.7 µM)	8 µg/mL (≈ 23.7 µM)	8 µg/mL (≈ 23.7 µM)
